According to ChEMBL document CHEMBL1136044, “Antitrypanosomal activities and cytotoxicity of 5-nitro-2-furancarbohydrazides” (Bioorg Med Chem Lett, 2002):

Key:
Trypanosoma cruzi = experiment: Evaluated in vitro for antitrypanosomal activity against Trypanosoma cruzi; type: functional; settings: read-out: ED50 (the source's name)
Outline: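 Mouse peritoneal macrophages were seeded at 30,000 per well. After 24 h, about 100,000 T. cruzi trypomastigotes were added per well with 2-fold drug dilutions, then held 4 days at 37 °C in 5% CO2. After methanol fixation and Giemsa staining, % reduction of total parasite load (free trypomastigotes plus intracellular amastigotes) versus untreated cultures was scored microscopically; ED50 was extrapolated.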

[1] = Tested for cytotoxicity towards mouse peritoneal macrophages (MPM); type: functional
Outline: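 Peritoneal macrophages were harvested 48 h after potato-starch stimulation and seeded at 30,000 per well. After 24 h they were washed and given two-fold drug dilutions (32 down to 1.6) in RPMI + 5% FCS, with final DMSO below 0.5%. Cultures ran 7 days at 37 °C in 5% CO2 alongside untreated controls.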

MRC5 = experiment: Tested for cytotoxicity towards human MRC-5 cells; type: functional
Outline: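 MRC-5 cells were seeded at 5000 per well and washed after 24 h. Two-fold drug dilutions (32 down to 1.6) were added in RPMI + 5% FCS, with final DMSO below 0.5%. After 7 days at 37 °C in 5% CO2, MTT absorbance at 540 nm was read as % reduction versus untreated controls to give CC50.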

Trypanosoma brucei = experiment: Evaluated in vitro for antitrypanosomal activity against Trypanosoma brucei; type: functional; settings: read-out: ED50 (the source's name)
Outline: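 T. brucei bloodstream forms were grown in HMI-9 medium. 10,000 haemoflagellates per well were exposed to different drug concentrations for 4 days; ED50 was reported.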

Leishmania infantum = experiment: Evaluated in vitro for antitrypanosomal activity against Leishmania infantum; type: functional; settings: read-out: ED50 (the source's name)
Outline: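 Primary mouse peritoneal macrophages, 30,000 per well on culture slides. After 24 h, L. infantum amastigotes from the spleen of an infected donor animal were added at a 10/1 infection ratio with two-fold drug dilutions. Incubation was 7 days at 37 °C in 5% CO2. Wright-stained slides were scored microscopically for % reduction of parasite load or infected macrophages, and ED50 was extrapolated.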

Trypanothione reductase = Trypanothione reductase (Trypanosoma cruzi, UniProt P28593); experiment: Compound was tested for inhibition of trypanothione reductase from Trypanosoma cruzi
Chain of Trypanothione reductase (P28593 whole entry): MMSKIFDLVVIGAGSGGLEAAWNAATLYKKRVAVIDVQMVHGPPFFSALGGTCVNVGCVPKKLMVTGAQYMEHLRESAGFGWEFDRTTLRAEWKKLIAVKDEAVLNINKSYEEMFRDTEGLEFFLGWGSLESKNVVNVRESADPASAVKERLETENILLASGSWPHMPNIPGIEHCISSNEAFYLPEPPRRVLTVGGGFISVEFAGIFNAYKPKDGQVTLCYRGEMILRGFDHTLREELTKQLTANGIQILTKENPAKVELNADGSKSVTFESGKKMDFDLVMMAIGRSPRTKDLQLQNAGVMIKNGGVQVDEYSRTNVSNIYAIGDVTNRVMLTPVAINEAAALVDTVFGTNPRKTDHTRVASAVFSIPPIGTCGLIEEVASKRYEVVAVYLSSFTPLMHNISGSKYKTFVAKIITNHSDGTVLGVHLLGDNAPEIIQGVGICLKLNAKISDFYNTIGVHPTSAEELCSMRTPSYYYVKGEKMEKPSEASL
Outline: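 T. cruzi trypanothione reductase assay, with trypanothione disulfide as substrate and 0.02 U TR per assay; IC50 determined over increasing compound concentrations.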

Compound	EC50 (Trypanosoma cruzi)	CC50 [1]	CC50 (MRC5)	EC50 (Trypanosoma brucei)	EC50 (Leishmania infantum)	IC50 (Trypanothione reductase)
O=C(NNC(=O)c1ccc([N+](=O)[O-])o1)c1ccc2ccccc2c1	4000 nM	32 µM	2 µM	130 nM	8 µM	
O=C(NNC(=O)c1ccc([N+](=O)[O-])o1)c1ccc([N+](=O)[O-])o1	3000 nM	32 µM	4 µM	3000 nM	8 µM	> 50 µM
CC(C)(C)OC(=O)NNC(=O)c1ccc([N+](=O)[O-])o1	1000 nM	32 µM	12 µM	2000 nM	> 32 µM	> 50 µM
O=C(NNS(=O)(=O)c1ccccc1)c1ccc([N+](=O)[O-])o1	16000 nM	32 µM	4 µM	2000 nM	> 32 µM	
O=C(Cc1ccc2ccccc2c1)NNC(=O)c1ccc([N+](=O)[O-])o1	400 nM	32 µM	4 µM	590 nM	8 µM	> 25 µM
O=C(NNS(=O)(=O)c1cccc2ccccc12)c1ccc([N+](=O)[O-])o1	800 nM	32 µM	0.75 µM	1000 nM	8 µM	
NNC(=O)c1ccc([N+](=O)[O-])o1	500 nM	32 µM	9 µM	5000 nM	> 32 µM	> 50 µM
COC(=O)c1ccc([N+](=O)[O-])o1	> 32000 nM	32 µM	> 32 µM	> 32000 nM	> 32 µM	
CC(C)(C)OC(=O)N[C@@H](C(=O)NNC(=O)c1ccc([N+](=O)[O-])o1)c1ccccc1	4000 nM	32 µM	6 µM	250 nM	8 µM	
O=C(NNS(=O)(=O)c1ccc2ccccc2c1)c1ccc([N+](=O)[O-])o1	> 32000 nM	32 µM	18 µM	28000 nM	> 32 µM	
O=C(NNC(=O)c1cccc2ccccc12)c1ccc([N+](=O)[O-])o1	3000 nM	32 µM	1 µM	400 nM	8 µM	
CC(C)(C)OC(=O)Nc1ccc2cc(C(=O)NNC(=O)c3ccc([N+](=O)[O-])o3)ccc2c1	1000 nM	32 µM	2 µM	500 nM	8 µM	
O=C(Cc1ccccc1)NNC(=O)c1ccc([N+](=O)[O-])o1	1000 nM	32 µM	2 µM	300 nM	8 µM	
O=C(NNC(=O)c1ccc([N+](=O)[O-])o1)c1ccccc1	16000 nM	32 µM	17 µM	32000 nM	> 32 µM	
N[C@@H](C(=O)NNC(=O)c1ccc([N+](=O)[O-])o1)c1ccccc1	2000 nM	32 µM	14 µM	2000 nM	> 32 µM	
Nc1ccc2cc(C(=O)NNC(=O)c3ccc([N+](=O)[O-])o3)ccc2c1	4000 nM	32 µM	0.77 µM	640 nM	8 µM	
O=C(O)c1ccc([N+](=O)[O-])o1 [5-NITRO-2-FUROIC ACID]	> 32000 nM	32 µM	> 32 µM	5000 nM	> 32 µM	
O=C(Cn1ccnc1[N+](=O)[O-])NCc1ccccc1 [BENZNIDAZOLE]	3130 nM		> 50 µM			
Nc1nc(N)nc(Nc2ccc([As]3SCC(CO)S3)cc2)n1 (centres undefined) [MELARSOPROL]				200 nM		
CC1CS(=O)(=O)CCN1/N=C/c1ccc([N+](=O)[O-])o1 (centres undefined) [NIFURTIMOX]	400 nM		> 50 µM			
